# PREPL inhibitor – PREPL enzyme inhibitors, primary screen, biochemical, fluorescence polarization | inhibition, % at 5.96 µM | Prolyl endopeptidase-like (Homo sapiens), Q4J6C6 | recombinant PREPL, fluorescence polarization activity-based probe | hit rate 0.68% among 320,000;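 further: 0% = enzyme with DMSO and 100% = wells lacking enzyme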
# NTR1 ag – agonists of human NTR1, primary screen, imaging, U2OS cells, beta-arrestin-GFP, high content; activation, % at 20 µM; AID 493036, 2011; hit rate 0.17% among 330,000; NTR1-U2OS beta-arrestin-GFP spot imaging, agonist mode;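 active means activation at or above 40% of the spot to cytoplasm intensity ratio, with at least 20 cells analyzed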;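 further: 0% = DMSO without peptide and 100% = 100 nM NTR1 peptide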
# m5-HT2A agonist – mouse Htr2a agonists via beta-arrestin recruitment, primary screen, cell-based, luminescence | CHO-K1 mHTR2A beta-arrestin complementation; percent of 30 µM serotonin response | hit rate 0.66% among 360,000 | activation, % at 7.6 µM;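 active means activation above a run cutoff, the mean activation of all tested compounds plus 3 SD, cut at about 14% in these data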;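 further: 0% = plate median of compound wells and 100% = 30 µM serotonin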
# Target sequence (P35363 whole entry, looked up): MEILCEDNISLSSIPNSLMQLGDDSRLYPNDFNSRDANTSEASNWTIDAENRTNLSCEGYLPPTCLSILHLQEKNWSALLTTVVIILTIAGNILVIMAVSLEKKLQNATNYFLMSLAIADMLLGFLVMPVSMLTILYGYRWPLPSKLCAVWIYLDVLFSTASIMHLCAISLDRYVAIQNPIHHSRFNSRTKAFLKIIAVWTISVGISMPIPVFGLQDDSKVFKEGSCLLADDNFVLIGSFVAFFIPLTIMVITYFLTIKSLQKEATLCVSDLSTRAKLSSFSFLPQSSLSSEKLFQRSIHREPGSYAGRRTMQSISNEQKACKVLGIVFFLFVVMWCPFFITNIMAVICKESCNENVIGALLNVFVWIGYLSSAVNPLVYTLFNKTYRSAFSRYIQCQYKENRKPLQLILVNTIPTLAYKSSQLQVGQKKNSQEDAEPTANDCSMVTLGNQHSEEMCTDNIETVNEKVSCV
# Lipid droplet – inhibitors of hepatocyte lipid droplet formation, primary screen, imaging, high-throughput imaging, BODIPY stain. AML12 mouse hepatocytes, oleate lipid droplets. inhibition, % at 6.5 µM. hit rate 0.4% among 240,000;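 active means lipid droplet intensity inhibited by at least 50%, with more than 500 cells counted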
#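 Assay system: AML12 mouse liver cells | Compound: 6.5 µM single-point dosing | Schedule: Overnight exposure | Technique: Fluorescence imaging, 20x objective, two fields per well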
# MC4R barr agon – MC4R agonists recruiting beta-arrestin, primary screen, cell-based, luminescence, agonist arm of biased-ligand search; U2OS MC4R beta-arrestin complementation; percent of melanotan II response, DMSO zero; hit rate 0.98% among 360,000; activation, % at 8.9 µM;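 active means activation above a per-plate cutoff, the mean activation of sample wells on that plate plus 3 SD, cut at about 8% in these data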
# MC4R antagonist – MC4R antagonists of cAMP signaling, primary screen, cell-based, TR-FRET, antagonist arm of biased-ligand search; Melanocortin receptor 4 (Homo sapiens), P32245; MC4R-expressing cells, MTII-stimulated cAMP, LANCE TR-FRET; inhibition, % at 6.5 µM; hit rate 0.48% among 360,000; AID 540295, 2011;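 active means inhibition above its plate's cutoff, the mean of tested wells on that plate plus 3 SD, cut at about 29% in these data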;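 further: 0% = Melanotan II alone and 100% = Melanotan II plus saturating MCL0020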
#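 system = U2OS cells with stable human MC4R expression | also added = Melanotan II challenge after compound preincubation | dosing = one concentration, 6.5 µM nominal | incubation = compound 30 min, challenge 1 h, detection 1 h | measured by = TR-FRET with Eu-cAMP and labeled anti-cAMP, 671 nm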
# PREPL confirm – human PREPL enzyme inhibitors, confirmation, biochemical, fluorescence polarization. hit rate 67% among 2,000. recombinant PREPL, fluorescence polarization activity probe. inhibition, % at 5.96 µM. shares compounds with PREPL inhibitor;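 further: 0% = protein with DMSO and 100% = wells lacking protein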
# Starred values were filed as active, the others as inactive; / = no result shown. Compounds with a hit are over-represented: about 2.7% of the library has one in this group of screens. Unless noted, no stated cut-off is given here; in the data, active means inhibition above about 43%; inactive means the rest.
SMILES,PREPL inhibitor,NTR1 ag,m5-HT2A agonist,Lipid droplet,MC4R barr agon,MC4R antagonist,PREPL confirm
CCCCN1CCCCC1(C)C(=O)NCc1cccc(OC)c1 (configuration not stated),/,/,3,/,2,-2,/
Cc1cc(C)cc(N(CCC#N)C(=O)COC(=O)CNC(=O)c2sc3ccccc3c2Cl)c1,43*,3,6,/,-2,8,40
CCOc1cccc(C2c3c(oc4ccccc4c3=O)C(=O)N2c2ccccn2)c1 (configuration not stated),-2,6,/,8,/,/,/
CCN1C(=O)CC(c2ccccc2)N(C2CCCC2)c2nc(Nc3ccc(C(=O)NC4CCN(C)CC4)cc3OC)ncc21 (configuration not stated),48*,36,-7,/,-1,-1,50*
C#CCOCCOCCOCCNc1nc(N2CCN(C(=O)CCCCCCCCCCNC(=O)[C@@H](CCSC)n3cc(CCO)nn3)CC2)nc(N2CCN(C(=O)CCCCCCCCCCNC(=O)[C@H](CO)n3cc(CCCCCN)nn3)CC2)n1,48*,-1,4,/,-2,9,49*
CCN(C(=O)CSc1nnnn1-c1ccc(Cl)cc1)C1CCS(=O)(=O)C1 (configuration not stated),7,-1,3,/,-1,1,/
Clc1ccc(-c2csc(=Nc3cccnc3)n2CCCn2ccnc2)cc1Cl,56*,1,-7,/,5,3,58*
COc1ccccc1NC(=O)CCN1C(=O)C2CC=CCC2C1=O (configuration not stated),5,0,7,-1,-1,0,/
COc1ccc(C(=O)c2coc3ccc(O)c(CN4CCCCC4)c23)cc1,57*,4,-3,-12,-1,3,59*
Oc1sc(C=Nc2ccc(F)cc2)c2ccccc12,51*,5,-4,13,-1,3,51*
CCOC(=O)/C(C#N)=C\N(C)C,9,-2,8,/,3,-5,/
COc1ccc(OC)c(NC(=S)N2CCC(C(O)(c3ccccc3)c3ccccc3)CC2)c1,16,2,-7,-5,-2,3,/
Cc1ccc(C)c(S(=O)(=O)N2CCN(C(=O)CCCc3c[nH]c4ccccc34)CC2)c1,47*,4,1,/,-2,8,35
CCCCNc1c(-c2ccc(SC(C)CC)cc2)nc2cnccn12 (configuration not stated),59*,33,8,/,5,18,55*
CCCC1(c2ccccc2)NC(=O)N(CC(=O)NCc2ccc(C)cc2)C1=O (configuration not stated),-6,-2,6,23,0,-3,/
CC(=O)OC1COC(OC2C(O)C(C)OC(OC3C(OC4CCC5(C)C(CCC6(C)C5CC=C5C7CC(C)(C)CCC7(C(=O)O)CCC56C)C4(C)CO)OCC(O)C3O)C2O)C(O)C1OC(C)=O (configuration not stated),-1,-3,/,-1,/,/,/
COc1cc(/C=C2/C(=N)N3C(SC)=NSC3=NC2=O)ccc1OC(=O)c1ccco1,54*,0,12,-7,1,-1,64*
Nc1c(N(Cc2ccccc2)C(=O)COc2ccc([N+](=O)[O-])cc2)c(=O)[nH]c(=O)n1Cc1ccccc1,/,/,0,/,-3,16,/
CCCCN1C(=N)N([C@@H](CCC)CN2CCC[C@H]2CN2C(N)=NC[C@@H]2Cc2ccccc2)C[C@H]1Cc1ccccc1,45*,-4,-14,/,0,-1,45*
CNC(=O)c1ccc(-c2sc3nc(N4CCOCC4)c4c(c3c2N)CCCC4)o1,48*,16,6,/,0,7,32
Nc1ccccc1S(=O)(=O)NC1=NCCCCC1,12,2,5,2,4,-8,/
C[C@@H](CN1CCC[C@H]1CN1C(N)=NC[C@@H]1Cc1ccccc1)N1C[C@@H](Cc2ccccc2)N(CCc2ccc(Cl)c(Cl)c2)C1=N,46*,-1,-11,/,2,33*,38
Nc1c(N(CCC2=CCCCC2)C(=O)c2ccccc2F)c(=O)[nH]c(=O)n1Cc1ccccc1,69*,3,4,/,0,2,15
O=C(Nc1ccc([N+](=O)[O-])cn1)c1ccc(Br)o1,2,0,0,-5,1,13,/
Nc1cc(C(=O)O)c(N)c2c1C(=O)c1ccccc1C2=O,84*,1,-10,0,-4,5,72*
SMILES,PREPL inhibitor,NTR1 ag,m5-HT2A agonist,Lipid droplet,MC4R barr agon,MC4R antagonist,PREPL confirm
COCCn1c(-c2ccc(Br)cc2)csc1=Nc1cccnc1,48*,3,-7,5,1,10,50*
COc1ccc(NC(=O)N(CCN2CCCC2)Cc2cc3cc(OC)c(OC)cc3[nH]c2=O)cc1,58*,0,0,/,-1,12,18
CC(=O)Nc1sc2c(c1C#N)CCCC2,7,-2,3,5,0,-1,/
O=C(C[C@@H]1C/C=C\C[C@H](Cc2ccc(F)cc2)C(=O)OC[C@@H]2CCCN2C1=O)N[C@H](CO)Cc1ccccc1,34,24,3,/,-1,5,/
COc1ccc2oc(C(=O)OCC(=O)/C(C#N)=C(\C)N)c(C)c2c1,-5,0,3,4,0,-9,/
Cc1ccccc1Cn1c(=N)n(CC(O)c2ccco2)c2ccccc21 (configuration not stated),45*,-2,-2,-68,-2,-2,43
CCC(CO)Oc1cc(NCc2ccc(F)cc2)c2ncn(C(C)C)c2c1 (configuration not stated),50*,-1,7,/,-1,10,14

# From PubChem BioAssay
